Data from ChEMBL document CHEMBL3853352, “Anti-tubercular activities of 5,6,7,8-tetrahydrobenzo[4,5]thieno[2,3-d]pyrimidin-4-amine analogues endowed with high activity toward non-replicative Mycobacterium tuberculosis” (Bioorg Med Chem, 2016).
≈ marks a conversion by molar mass, not a printed value.

Key:
[1] = target: T1, L-lysine-epsilon aminotransferase (Mycobacterium tuberculosis) (UniProt P9WQ77); assay: Inhibition of Mycobacterium tuberculosis LAT at 25 uM
T1 sequence (whole entry): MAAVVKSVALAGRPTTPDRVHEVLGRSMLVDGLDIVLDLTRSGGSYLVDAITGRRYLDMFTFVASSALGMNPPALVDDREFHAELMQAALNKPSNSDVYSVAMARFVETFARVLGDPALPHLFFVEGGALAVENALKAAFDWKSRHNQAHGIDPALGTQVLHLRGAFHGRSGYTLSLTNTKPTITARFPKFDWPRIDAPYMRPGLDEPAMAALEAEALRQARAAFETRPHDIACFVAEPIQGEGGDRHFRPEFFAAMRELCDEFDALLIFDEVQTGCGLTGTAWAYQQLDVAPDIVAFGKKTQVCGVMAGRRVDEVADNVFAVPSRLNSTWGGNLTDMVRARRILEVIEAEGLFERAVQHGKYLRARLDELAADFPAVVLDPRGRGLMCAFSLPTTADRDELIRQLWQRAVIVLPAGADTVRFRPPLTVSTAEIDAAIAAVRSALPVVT

[2] = tested on: Mycobacterium tuberculosis; assay: Antimycobacterial activity against Mycobacterium tuberculosis H37Rv after 7 days by MABA; assay type: functional; details: 168 h
In short: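 M. tuberculosis H37Rv inoculum taken from fresh LJ medium, resuspended in 7H9-S (7H9, 0.1% casitone, 0.5% glycerol, OADC), adjusted to McFarland No. 1 and diluted 1:20. Serial two-fold drug dilutions in 7H9-S, with growth and sterile controls. Incubated 7 days at 37 °C in normal atmosphere, then alamar blue added and incubated overnight. MIC = lowest concentration preventing the blue-to-pink change.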

[3] = Inhibition of Mycobacterium tuberculosis ADH assessed as decrease in conversion of L-alanine to pyruvate by measuring NADH by spectrophotometry; design: species or system Mycobacterium tuberculosis H37Rv
In short: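 Mtb L-AlaDH oxidative deamination of L-alanine to pyruvate at 37 °C. NADH formation read at 340 nm. Compounds tested from 25 µM to 0.5 µM. Background read from the reaction mixture without enzyme. IC50 values calculated from the concentration series.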

[4] = Cytotoxicity against mouse RAW264.7 cells assessed as inhibition of cell proliferation at 50 ug/ml after 48 hrs by MTT assay; assay type: toxicity
In short: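 RAW 264.7 mouse macrophages grown in RPMI with 10% FBS and penicillin/streptomycin, then seeded at about 5000 cells/well on poly-L-lysine-coated plates. Pre-incubated 24 h at 37 °C, 5% CO2, then exposed to compound for 48 h. MTT (0.5 mg/ml) added for 3 h and formazan read at 595 nm.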

[5] = tested on: Mycobacterium tuberculosis H37Rv; assay: Inhibition of Mycobacterium tuberculosis ADH assessed as decrease in conversion of L-alanine to pyruvate at 25 uM by measuring NADH by spectrophotometry
[6] = tested on: Mycobacterium tuberculosis; assay: Antimycobacterial activity against dormant stage of Mycobacterium tuberculosis H37Rv assessed as reduction in bacterial growth under nutrient starved conditions at 10 ug/ml for 7 days measured after 28 days; assay type: functional
In short: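 H37Rv grown in 7H9/OADC, washed twice and resuspended in PBS, then held in sealed bottles at 37 °C for 6 weeks. Starved cultures exposed to compound at 10 ug/ml for 7 days. Cells diluted 10-fold serially to 10^-6 in 7H9/OADC and plated in triplicate. Incubated 28 days at 37 °C without agitation; wells with visible growth scored positive and MPN calculated.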

SMILES	inhibition [1] [%]	MIC [2] [µM]	IC50 [3] [µM]	inhibition at 48 h, 50 ug/ml [4] [%]	inhibition [5] [%]	fold change (FC) [6]
Cc1ccc(C)c(Nc2nc(C3CC3)nc3sc4c(c23)CCCC4)c1	< 50	35.8 (≈ 12.5 µg/mL)	2.07	16.3	50	>1
Fc1ccc(Nc2nc(-c3ccccc3)nc3sc4c(c23)CCCC4)cc1	< 50	33.3 (≈ 12.5 µg/mL)	12.2	33.4	50	–
CCc1nc(NCc2ccccc2)c2c3c(sc2n1)CCCC3	< 50	38.6 (≈ 12.5 µg/mL)	6.03	7.05	50	>1
CCc1nc(Nc2c(C)cccc2C)c2c3c(sc2n1)CCCC3	< 50	18.5 (≈ 6.25 µg/mL)	5.02	26.5	50	>1
c1ccc(CNc2nc(C3CC3)nc3sc4c(c23)CCCC4)cc1	< 50	18.6 (≈ 6.25 µg/mL)	4.23	23.1	50	>1
Cc1ccc(C)c(Nc2nc(-c3ccccc3)nc3sc4c(c23)CCCC4)c1	< 50	2.02 (≈ 0.779 µg/mL)	5.82	3.23	50	>1
COc1c(N2C[C@@H]3CCCN[C@@H]3C2)c(F)cc2c(=O)c(C(=O)O)cn(C3CC3)c12 [MOXIFLOXACIN]	–	1.26 (≈ 0.506 µg/mL)	> 25	–	–	2.7
c1ccc(CCNc2nc(C3CC3)nc3sc4c(c23)CCCC4)cc1	< 50	35.8 (≈ 12.5 µg/mL)	17	17.4	50	–
CCc1nc(Nc2ccc(C)cc2)c2c3c(sc2n1)CCCC3	< 50	77.3 (≈ 25 µg/mL)	3.26	15.6	50	>1
NNC(=O)c1ccncc1 [ISONIAZID]	–	0.66 (≈ 0.0905 µg/mL)	> 25	12.2	–	1.2
CC[C@@H](CO)NCCN[C@@H](CC)CO [ETHAMBUTOL]	–	7.64 (≈ 1.56 µg/mL)	> 25	–	–	–
CCc1nc(Nc2ccc(Br)cc2)c2c3c(sc2n1)CCCC3	< 50	32.2 (≈ 12.5 µg/mL)	6.54	12.6	50	>1
Cc1ccc(Nc2nc(C3CC3)nc3sc4c(c23)CCCC4)cc1	< 50	74.5 (≈ 25 µg/mL)	13.4	16.2	50	–
CCc1nc(Nc2ccc(F)cc2)c2c3c(sc2n1)CCCC3	< 50	38.2 (≈ 12.5 µg/mL)	6.05	14	50	>1
c1ccc(CCNc2nc(-c3ccccc3)nc3sc4c(c23)CCCC4)cc1	< 50	64.8 (≈ 25 µg/mL)	5.6	24.6	50	>1
Clc1ccc(Nc2nc(-c3ccccc3)nc3sc4c(c23)CCCC4)cc1	< 50	63.8 (≈ 25 µg/mL)	2.72	20.8	50	>1
CCc1nc(Nc2cc(C)ccc2C)c2c3c(sc2n1)CCCC3	< 50	74.1 (≈ 25 µg/mL)	> 25	29.9	–	–

SMILES	inhibition [1] [%]	MIC [2] [µM]	IC50 [3] [µM]	inhibition at 48 h, 50 ug/ml [4] [%]	inhibition [5] [%]	fold change (FC) [6]
CCc1nc(Nc2ccc(C)cc2C)c2c3c(sc2n1)CCCC3	< 50	74.1 (≈ 25 µg/mL)	7.41	9.65	50	>1
Cc1ccc(Nc2nc(C3CC3)nc3sc4c(c23)CCCC4)c(C)c1	< 50	71.5 (≈ 25 µg/mL)	9	23.9	50	>1
Cc1cccc(C)c1Nc1nc(-c2ccccc2)nc2sc3c(c12)CCCC3	< 50	8.11 (≈ 3.13 µg/mL)	8.82	25.5	50	>1
CCc1nc(Nc2ccc(OC)cc2)c2c3c(sc2n1)CCCC3	< 50	73.7 (≈ 25 µg/mL)	4.68	15.2	50	>1
CCc1nc(Nc2ccccc2)c2c3c(sc2n1)CCCC3	< 50	20.2 (≈ 6.25 µg/mL)	15.1	7.82	50	>1
c1ccc(Nc2nc(-c3ccccc3)nc3sc4c(c23)CCCC4)cc1	< 50	4.36 (≈ 1.56 µg/mL)	11.4	7.15	50	>1
CO[C@H]1/C=C/O[C@@]2(C)Oc3c(C)c(O)c4c(O)c(c(/C=N/N5CCN(C)CC5)c(O)c4c3C2=O)NC(=O)/C(C)=C\C=C\[C@H](C)[C@H](O)[C@@H](C)[C@@H](O)[C@@H](C)[C@H](OC(C)=O)[C@@H]1C [RIFAMPIN]	–	0.23 (≈ 0.189 µg/mL)	> 25	9.56	–	2
Clc1ccc(Nc2nc(C3CC3)nc3sc4c(c23)CCCC4)cc1	< 50	8.78 (≈ 3.12 µg/mL)	11.1	15.5	50	–
c1ccc(Nc2nc(C3CC3)nc3sc4c(c23)CCCC4)cc1	< 50	9.72 (≈ 3.12 µg/mL)	> 25	8.8	–	–
Cc1cccc(C)c1Nc1nc(C2CC2)nc2sc3c(c12)CCCC3	< 50	17.9 (≈ 6.25 µg/mL)	7.55	13.5	50	>1
COc1ccc(Nc2nc(C3CC3)nc3sc4c(c23)CCCC4)cc1	< 50	17.8 (≈ 6.25 µg/mL)	> 25	34.4	–	>1
Cc1ccc(Nc2nc(-c3ccccc3)nc3sc4c(c23)CCCC4)cc1	< 50	33.6 (≈ 12.5 µg/mL)	7.97	41.1	50	>1
Brc1ccc(Nc2nc(C3CC3)nc3sc4c(c23)CCCC4)cc1	< 50	15.6 (≈ 6.25 µg/mL)	8.93	33.4	50	>1
c1ccc(CNc2nc(-c3ccccc3)nc3sc4c(c23)CCCC4)cc1	< 50	33.6 (≈ 12.5 µg/mL)	9.68	26.5	50	>1
Cc1ccc(Nc2nc(-c3ccccc3)nc3sc4c(c23)CCCC4)c(C)c1	< 50	16.2 (≈ 6.25 µg/mL)	9.96	7.97	50	>1
Fc1ccc(Nc2nc(C3CC3)nc3sc4c(c23)CCCC4)cc1	< 50	36.8 (≈ 12.5 µg/mL)	8.91	4.82	–	>1
